Experimental findings from ChEMBL document CHEMBL1800025 (J Med Chem, 2011) are described below.

Activity calls are given as the source filed them. The calls are words filed in the database; no cut-off is given here.

Test [1] deals with Dual specificity protein kinase CLK3 (Mus musculus, UniProt O35492). The experiment in a line: Inhibition of mouse recombinant GST-tagged CLK3 using GRSRSRSRSRSR as substrate. The method, boiled down: (§1)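 Mouse GST-fusion CLK1 or CLK3 expressed in E. coli. Assay buffer A (Tris-HCl pH 7.5, MgCl2, EGTA, DTT, heparin) plus 0.15 mg/mL BSA. RS peptide 1 μg/assay, 15 μM ATP final, 30 C. Blank subtracted; activity expressed as percent of activity without inhibitor. DMSO controls. Concentration range up to 10 μM.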
Dual specificity protein kinase CLK3, sequence (O35492 whole entry, the tested form may be a part): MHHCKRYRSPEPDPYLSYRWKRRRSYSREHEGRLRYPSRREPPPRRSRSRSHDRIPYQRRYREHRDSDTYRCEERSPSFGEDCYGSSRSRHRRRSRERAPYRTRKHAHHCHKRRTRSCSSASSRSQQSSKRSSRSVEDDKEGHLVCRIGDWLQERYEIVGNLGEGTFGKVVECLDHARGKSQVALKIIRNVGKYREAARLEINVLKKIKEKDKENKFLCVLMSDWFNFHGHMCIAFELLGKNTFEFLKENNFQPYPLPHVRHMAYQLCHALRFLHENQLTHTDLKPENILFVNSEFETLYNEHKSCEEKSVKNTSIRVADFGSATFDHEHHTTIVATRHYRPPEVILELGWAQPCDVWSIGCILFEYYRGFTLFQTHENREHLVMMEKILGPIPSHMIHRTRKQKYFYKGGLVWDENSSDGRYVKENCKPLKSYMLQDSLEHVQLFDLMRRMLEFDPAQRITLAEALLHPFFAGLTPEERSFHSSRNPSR

The target of test [2] is Dual specificity protein kinase CLK1 (Mus musculus, UniProt P22518). The test can be described thus: Inhibition of mouse recombinant GST-tagged CLK1 using GRSRSRSRSRSR as substrate. The method, boiled down: as §1
Dual specificity protein kinase CLK1, sequence (P22518 whole entry): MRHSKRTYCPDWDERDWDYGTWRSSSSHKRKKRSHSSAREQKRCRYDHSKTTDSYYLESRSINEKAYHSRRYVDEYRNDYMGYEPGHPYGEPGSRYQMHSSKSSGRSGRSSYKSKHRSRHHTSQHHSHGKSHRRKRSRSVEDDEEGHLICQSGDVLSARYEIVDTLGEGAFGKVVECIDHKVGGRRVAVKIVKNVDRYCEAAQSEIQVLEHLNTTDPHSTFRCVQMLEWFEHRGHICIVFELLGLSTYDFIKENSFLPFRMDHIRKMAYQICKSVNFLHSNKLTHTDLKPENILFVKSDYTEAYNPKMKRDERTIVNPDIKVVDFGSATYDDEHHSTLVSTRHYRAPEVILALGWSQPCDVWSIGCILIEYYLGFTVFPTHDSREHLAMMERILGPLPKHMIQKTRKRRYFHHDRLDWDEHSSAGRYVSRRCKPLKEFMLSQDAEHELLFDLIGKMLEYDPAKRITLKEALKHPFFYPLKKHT
Test [3] concerns the target Dual specificity tyrosine-phosphorylation-regulated kinase 1A (Rattus norvegicus, UniProt Q63470). The experiment in a line: Inhibition of rat recombinant GST-tagged DYRK1A using KKISGRLSPIMTEQ as substrate and [gamma32]-ATP after 30 mins by scintillation counting. The method, boiled down:
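GST fusion kinases expressed in E. coli and purified on glutathione-agarose; DYRK1A is rat, DYRK2 is human. Assay buffer A (25 mM Tris-HCl pH 7.5, 10 mM MgCl2, 1 mM EGTA, 1 mM DTT, 50 μg/mL heparin) plus 0.15 mg/mL BSA. Product captured on P81 paper, washed in 1% phosphoric acid, scintillation counted. Activity expressed as percent of uninhibited control.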

Test [4] addresses Dual specificity protein kinase CLK2 (Homo sapiens) (UniProt P49760). The following applies: 10 uM.
Test [5] deals with Dual specificity protein kinase CLK1 (Homo sapiens) (UniProt P49759). The test can be described thus: Inhibition of recombinant CLK1-mediated SR 9G8 protein phosphorylation at 10 uM after 30 mins by SDS-PAGE followed by autoradiography. The method in brief: (§2)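 Recombinant SR protein 9G8 (87 ng) phosphorylated by each kinase, diluted to equal specific activity toward RS peptide. 15 μM [γ-33P]ATP, 30 min at 30 C, with or without 10 μM inhibitor. Reaction stopped in loading buffer; SDS-PAGE and autoradiography.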
Dual specificity protein kinase CLK1 (Homo sapiens), sequence (P49759 whole entry, looked up, canonical isoform): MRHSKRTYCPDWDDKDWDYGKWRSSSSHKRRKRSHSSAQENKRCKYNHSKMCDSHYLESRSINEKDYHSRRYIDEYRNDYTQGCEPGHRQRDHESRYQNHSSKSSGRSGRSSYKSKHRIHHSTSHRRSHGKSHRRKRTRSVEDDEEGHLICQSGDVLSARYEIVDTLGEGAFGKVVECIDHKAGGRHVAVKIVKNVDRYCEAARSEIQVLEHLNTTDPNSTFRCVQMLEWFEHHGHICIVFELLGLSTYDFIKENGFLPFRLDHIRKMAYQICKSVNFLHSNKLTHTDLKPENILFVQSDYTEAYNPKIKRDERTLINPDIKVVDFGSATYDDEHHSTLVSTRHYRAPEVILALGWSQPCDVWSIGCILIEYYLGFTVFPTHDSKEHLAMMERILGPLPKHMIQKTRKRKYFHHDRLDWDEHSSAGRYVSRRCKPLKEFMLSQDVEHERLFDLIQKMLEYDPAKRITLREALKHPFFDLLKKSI

The target is the same in test [6]. The experiment in a line: Inhibition of CLK1-mediated SRp55 protein phosphorylation in TNFalpha-stimulated human HMEC1 cells after 1 hr by Western blot analysis. It is filed as cell-based. The method in brief: (§3)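 HMEC-1 cells grown in endothelial medium with 5% FCS at 37 C, 5% CO2. Serum-starved 1 h in basal medium, pretreated 1 h with inhibitor at varying concentrations, then stimulated with 10 ng/mL TNF-alpha. Lysed 2 min after stimulation. Phospho-SRp75 and phospho-SRp55 detected by Western blot with mAb1H4, GAPDH as loading control, quantified by densitometry. At least 3 independent experiments.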
In general terms: A western blot detects proteins with antibodies after separation by electrophoresis.

In test [7] the target is Dual specificity protein kinase CLK4 (Homo sapiens) (UniProt Q9HAZ1). The following applies: 10 uM.
Dual specificity protein kinase CLK4 (Homo sapiens), sequence (Q9HAZ1 whole entry, looked up): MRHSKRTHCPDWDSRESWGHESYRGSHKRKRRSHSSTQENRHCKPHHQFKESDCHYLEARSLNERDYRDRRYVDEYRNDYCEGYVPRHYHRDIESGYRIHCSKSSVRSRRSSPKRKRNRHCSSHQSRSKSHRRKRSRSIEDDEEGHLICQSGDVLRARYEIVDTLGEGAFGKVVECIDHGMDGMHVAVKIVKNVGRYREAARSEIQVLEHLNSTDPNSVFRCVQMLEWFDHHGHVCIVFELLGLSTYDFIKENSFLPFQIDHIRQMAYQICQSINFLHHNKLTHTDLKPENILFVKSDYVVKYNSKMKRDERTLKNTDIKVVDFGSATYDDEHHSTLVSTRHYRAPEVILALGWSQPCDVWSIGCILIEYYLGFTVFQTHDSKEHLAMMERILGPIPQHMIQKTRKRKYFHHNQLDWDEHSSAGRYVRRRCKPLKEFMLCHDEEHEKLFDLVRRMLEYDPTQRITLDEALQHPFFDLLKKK
In test [8] the target is Dual specificity protein kinase CLK1 (Homo sapiens) (UniProt P49759). The test can be described thus: Inhibition of CLK1-mediated SRp75 protein phosphorylation in TNFalpha-stimulated human HMEC1 cells after 1 hr by Western blot analysis. It is filed as cell-based. The method, boiled down:
as §3

For test [9], the target named is T1, Dual specificity tyrosine-phosphorylation-regulated kinase 3 (Homo sapiens) (UniProt O43781).
T1 sequence (whole entry): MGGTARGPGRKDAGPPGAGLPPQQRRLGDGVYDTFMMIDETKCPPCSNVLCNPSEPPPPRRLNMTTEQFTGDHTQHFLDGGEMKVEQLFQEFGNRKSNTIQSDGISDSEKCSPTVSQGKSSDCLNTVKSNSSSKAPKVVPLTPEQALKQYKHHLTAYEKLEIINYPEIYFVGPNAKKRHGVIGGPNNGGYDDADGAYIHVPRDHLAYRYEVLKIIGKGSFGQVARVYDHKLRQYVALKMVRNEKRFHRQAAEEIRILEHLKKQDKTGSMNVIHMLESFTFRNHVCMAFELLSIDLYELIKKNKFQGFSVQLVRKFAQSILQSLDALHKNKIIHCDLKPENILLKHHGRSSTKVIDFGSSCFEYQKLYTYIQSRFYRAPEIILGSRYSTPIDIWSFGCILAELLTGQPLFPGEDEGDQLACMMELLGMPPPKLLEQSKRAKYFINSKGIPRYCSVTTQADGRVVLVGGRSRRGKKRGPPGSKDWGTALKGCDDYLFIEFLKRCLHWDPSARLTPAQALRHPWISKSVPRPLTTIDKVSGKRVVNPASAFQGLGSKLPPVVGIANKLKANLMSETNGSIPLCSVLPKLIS
The experiment in a line: Inhibition of recombinant DYRK3-mediated SR 9G8 protein phosphorylation at 10 uM after 30 mins by SDS-PAGE followed by autoradiography. The method, boiled down: as §2

The target in test [10] is Dual specificity protein kinase CLK3 (Homo sapiens) (UniProt P49761). The experiment in a line: Inhibition of CLK3-mediated SRp55 protein phosphorylation in TNFalpha-stimulated human HMEC1 cells after 1 hr by Western blot analysis. It is filed as cell-based. The method, boiled down:
as §3

The target is the same in test [11]. The experiment in a line: Inhibition of CLK3-mediated SRp75 protein phosphorylation in TNFalpha-stimulated human HMEC1 cells after 1 hr by Western blot analysis. Type of test: cell-based. The method in brief:
as §3

Test [12] addresses Dual specificity protein kinase CLK1 (Homo sapiens) (UniProt P49759). The test can be described thus: Inhibition of CLK1 transfected in human HeLa cells assessed as increase in exon inclusion ratio after 24 hrs by RT-PCR analysis. It is filed as cell-based. The method in brief:
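HeLa cells were transfected with […], with kinase-dead CLK1/K190R as comparator. Inhibitors at varying doses were added 3 h post-transfection, with 0.5% DMSO final in all cultures. Cells were harvested 24 h post-transfection, total RNA was extracted, and E1A splicing products were analysed by RT-PCR. Isoform molar ratios were measured by Bioanalyzer to give the exon inclusion ratio. Three independent samples were used.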

Test [13] deals with Glycogen synthase kinase-3 (Sus scrofa, UniProt B2LUN4+I6LNT8). The experiment in a line: Inhibition of pig brain GSK-3alpha/beta using YRRAAVPPSPSLSRHSSPHQSpEDEEE as substrate. The method, boiled down:
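Compounds were tested at various concentrations, the highest being 10 μM, with DMSO dilution controls. Blanks were subtracted and activity was expressed as percent of the uninhibited maximum.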

Test [14] is filed under the species Sus scrofa. The test can be described thus: Inhibition of pig brain CK1 delta/epsilon using RRKHAAIGpSAYSITA as substrate at 10 uM. The method, boiled down:
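Native CK1δ/ε from porcine brain, assayed in 3-fold diluted buffer C with 25 μM CKS peptide substrate. 15 μM ATP final, 30 C. Activity is percent of uninhibited control after blank subtraction, with DMSO controls. Inhibitor tested over a range of concentrations up to 10 μM.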

The target in test [15] is T2, Dual specificity tyrosine-phosphorylation-regulated kinase 2 (Homo sapiens) (UniProt Q92630).
T2 sequence (whole entry): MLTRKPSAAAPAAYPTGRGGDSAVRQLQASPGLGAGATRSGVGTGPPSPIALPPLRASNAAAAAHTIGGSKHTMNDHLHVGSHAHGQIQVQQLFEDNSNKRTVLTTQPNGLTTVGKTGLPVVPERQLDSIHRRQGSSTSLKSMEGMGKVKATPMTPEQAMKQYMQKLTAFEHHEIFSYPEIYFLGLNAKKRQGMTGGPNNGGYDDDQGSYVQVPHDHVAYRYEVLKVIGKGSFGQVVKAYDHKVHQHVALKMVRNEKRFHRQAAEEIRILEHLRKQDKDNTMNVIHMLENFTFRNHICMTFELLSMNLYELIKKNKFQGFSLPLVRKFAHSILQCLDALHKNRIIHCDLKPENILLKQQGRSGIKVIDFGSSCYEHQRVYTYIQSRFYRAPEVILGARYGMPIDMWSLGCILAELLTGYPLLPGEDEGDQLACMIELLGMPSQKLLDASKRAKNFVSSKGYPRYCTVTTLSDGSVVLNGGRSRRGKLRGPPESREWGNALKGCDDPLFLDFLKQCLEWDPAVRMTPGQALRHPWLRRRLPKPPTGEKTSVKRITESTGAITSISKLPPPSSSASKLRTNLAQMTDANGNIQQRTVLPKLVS
The note with it: 10 uM.

Dual specificity protein kinase CLK3 (Homo sapiens), sequence (P49761 whole entry, looked up): as the sequence (O35492 whole entry, the tested form may be a part) above, with I55L, H64R, C83Y, S86P, A99G, S484T counted along it
Dual specificity protein kinase CLK2 (Homo sapiens), sequence (P49760 whole entry, looked up): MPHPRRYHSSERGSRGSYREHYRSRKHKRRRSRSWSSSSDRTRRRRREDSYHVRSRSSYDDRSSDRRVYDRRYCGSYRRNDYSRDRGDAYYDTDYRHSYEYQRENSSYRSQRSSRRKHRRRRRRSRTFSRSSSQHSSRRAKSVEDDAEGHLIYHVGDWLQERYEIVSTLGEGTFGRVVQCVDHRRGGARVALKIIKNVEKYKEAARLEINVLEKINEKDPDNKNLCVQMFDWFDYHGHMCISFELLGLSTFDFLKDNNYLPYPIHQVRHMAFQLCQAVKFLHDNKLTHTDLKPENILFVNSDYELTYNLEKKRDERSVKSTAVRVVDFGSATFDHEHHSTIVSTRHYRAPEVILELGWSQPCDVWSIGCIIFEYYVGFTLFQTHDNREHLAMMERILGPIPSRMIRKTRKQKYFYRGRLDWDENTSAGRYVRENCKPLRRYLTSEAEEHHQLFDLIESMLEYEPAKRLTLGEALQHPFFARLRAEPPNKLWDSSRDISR

On to `O=C1NC(Nc2ccccc2)=N/C1=C\c1ccc2c(c1)OCO2`, for which the concentration for half-maximal inhibition (IC50) in test [1] is over 10000 nM; in test [2], 15 nM; in [3] it was 40 nM; in test [13], over 10000 nM. The inhibition entry in test [4], in [5], in test [6], in [7], in test [8] and in test [9] was “Active” throughout. Moreover, the inhibition entry in test [10], in test [11] and in test [15] was “Active” in each case. Further, the “increase in exon inclusion ratio” value in test [12] was “Dose-dependent effect”. For the same compound, the inhibition entry in test [14] is “inactive”.

By IC50 is commonly meant the concentration that gives 50% inhibition.
